Our source for the IC50, Activity and Emax values is ChEMBL document CHEMBL5331087, “Targeted AURKA degradation: Towards new therapeutic agents for neuroblastoma” (Eur J Med Chem, 2023).

The structures appear in SMILES notation. Calls of active or inactive are those of the source. The calls are words filed in the database; no cut-off is given here.

The nature of experiment [1]: Growth inhibition of patient derived 000GKX Neuroblastoma organoid assessed as reduction in viability […] by CellTiter Glo 3D assay. The class given is functional, tissue-based, Homo sapiens. The essentials:
(§1)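 Patient-derived organoids were dissociated to single cells with Accutase and seeded in NB organoid medium at 5000 (000GKX), 20000 (NB059), 5000 (NB067) or 3000 (NB139) cells/well. Compound was added after 24 h over a concentration range in triplicate, with DMSO matched. Incubation was 120 h at 37 °C and 5% CO2. Viability was read by CellTiter-Glo 3D, and absolute IC50 derived (n = 1).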

Experiment [2] has as its system SK-N-AS. In words: Antiproliferative activity against human SK-N-AS cells assessed as reduction in cell viability incubated for 48 hrs. The class given is functional, cell-based. The note with it: Homo sapiens, SK-N-AS, 48 h; read-out: IC50. In outline:
(§2)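 Cells were grown in RPMI 1640 with 10% FCS and 2 mM L-glutamine. Seeding was 4500 cells/well for NGP, IMR-32 and N206, and 2100 cells/well for SK-N-AS, with adherence overnight. Compound was dispensed over a concentration range in triplicate. Confluence was imaged live for 48 h and normalised to the DMSO control. Absolute IC50 came from a four-parameter variable-slope fit (n = 4).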

For experiment [3], the target named is T1, N-myc proto-oncogene protein (Homo sapiens) (UniProt P04198).
T1 sequence (whole entry): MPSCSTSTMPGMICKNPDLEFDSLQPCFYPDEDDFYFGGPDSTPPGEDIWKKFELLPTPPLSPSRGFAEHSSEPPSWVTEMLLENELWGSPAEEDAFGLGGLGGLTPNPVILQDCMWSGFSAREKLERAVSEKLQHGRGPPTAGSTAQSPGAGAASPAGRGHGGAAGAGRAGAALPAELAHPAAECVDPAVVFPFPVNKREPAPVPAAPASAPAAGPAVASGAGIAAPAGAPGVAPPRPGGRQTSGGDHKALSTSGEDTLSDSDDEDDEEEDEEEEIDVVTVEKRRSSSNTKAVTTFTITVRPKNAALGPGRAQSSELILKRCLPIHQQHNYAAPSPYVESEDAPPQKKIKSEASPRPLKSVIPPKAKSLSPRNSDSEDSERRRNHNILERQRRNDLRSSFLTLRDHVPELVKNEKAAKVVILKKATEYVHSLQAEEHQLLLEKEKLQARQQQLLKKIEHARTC
The experiment is described as follows: Induction of MYCN degradation in human NGP cells at 500 nM by Western blot analysis. The class given is cell-based. The settings on record: time <= 72.0 hrs. In outline:
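NGP cells were treated with 500 nM compound and harvested at 0, 1, 3, 6, 24, 48 and 72 h. RIPA lysates (35 µg) were run on 10% SDS-PAGE and blotted to nitrocellulose. AURKA and MYCN were probed with vinculin as loading control and quantified by densitometry. Values are percent remaining relative to the DMSO control at each timepoint (n = 3).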

Experiment [4] has as its target T2, Protein cereblon/Aurora kinase A (Homo sapiens) (UniProt O14965+Q96SW2). The experiment is described as follows: PROTAC activity at AURKA/CRBN in human NGP cells assessed as increase in pRPA32 level at 10 to 1000 nM measured for 24 hrs by immunoblotting analysis. The class given is cell-based. The note with it: dose 10-1000 nM.
The nature of experiment [5]: Antiproliferative activity against human N206 cells assessed as reduction in cell viability incubated for 48 hrs relative to control. The class given is functional.
The nature of experiment [6]: Growth inhibition of patient derived NB059 Neuroblastoma organoid assessed as reduction in viability incubated for […] by CellTiter Glo 3D assay relative to control. The class given is functional. The settings on record: Homo sapiens. (Cellular ATP, detected with luciferase, serves as a proxy for viable cell number.)
A further experiment deals with NGP. In words: Induction of apoptosis in human NGP cells assessed as increase in caspase3/7 level at 1000 nM incubated for 24 hrs. Type of experiment: functional, cell-based. In outline:
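NGP cells were seeded at 25,000 cells/well and allowed to adhere overnight. Compound was dispensed in triplicate with DMSO matched. At 24 h, cell-occupied area was imaged live, then a Caspase-Glo 3/7 assay was run using 50 µL reagent per well. Signal is expressed per cell-occupied area.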

Experiment [7] deals with T2, Protein cereblon/Aurora kinase A (Homo sapiens). In words: PROTAC activity at AURKA/CRBN in human NGP cells assessed as AURKA degradation at 100 nM measured for 3 hrs by shotgun proteome profiling relative to control.
Experiment [8] can be described thus: Growth inhibition of patient derived NB067 Neuroblastoma organoid assessed as reduction in viability […] by CellTiter Glo 3D assay. The note with it: Homo sapiens. The class given is functional, tissue-based. In outline:
as §1

The subject of a further experiment is IMR-32. In words: Antiproliferative activity against human IMR-32 cells assessed as reduction in cell viability incubated for 48 hrs. Type of experiment: functional, cell-based. The settings on record: IMR-32, 48 h. The essentials:
as §2

Experiment [9] in a line: Antiproliferative activity against human N206 cells assessed as reduction in cell viability incubated for 48 hrs. The class given is functional, cell-based. The essentials:
as §2

The target in experiment [10] is T2, Protein cereblon/Aurora kinase A (Homo sapiens). The experiment is described as follows: PROTAC activity at AURKA/CRBN in human NGP cells assessed as AURKA degradation at 10 to 1000 nM measured for 24 hrs by Western blot analysis relative to control. The class given is cell-based. The note with it: dose 10-1000 nM. In outline: (§3)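 NGP cells were seeded at about 2×10^6 per flask, adhered for 48 h, and were then treated for 24 h with DMSO matched. Lysis was in RIPA with protease/phosphatase inhibitors. AURKA was quantified by capillary Simple Western with peak areas normalised to vinculin. Fold change is relative to DMSO (mean ± SD, n = 3).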
(In general: Immunoblotting shows a protein as a band on a membrane.)

The nature of experiment [11]: Growth inhibition of patient derived 000GKX Neuroblastoma organoid assessed as reduction in viability incubated for […] by CellTiter Glo 3D assay relative to control. Type of experiment: functional. The note with it: Homo sapiens.
Experiment [12] concerns the target T2, Protein cereblon/Aurora kinase A (Homo sapiens). The experiment is described as follows: PROTAC activity at AURKA/CRBN in human NGP cells assessed as AURKA degradation measured for 24 hrs by Western blot analysis. Type of experiment: cell-based. The settings on record: dose 10-1000 nM.
Experiment [13] can be described thus: Growth inhibition of patient derived NB139 Neuroblastoma organoid assessed as reduction in viability […] by CellTiter Glo 3D assay. Type of experiment: functional, tissue-based. The note with it: Homo sapiens. The essentials:
as §1

Experiment [14] concerns SK-N-AS. The experiment is described as follows: Antiproliferative activity against human SK-N-AS cells assessed as reduction in cell viability incubated for 48 hrs relative to control. Type of experiment: functional. The essentials:
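Cells grown in RPMI 1640 with 10% fetal calf serum, 2 mM L-glutamine and penicillin/streptomycin at 37 °C, 5% CO2. Seeded at 4500 (IMR-32) or 2100 (SK-N-AS) cells/well in 384-well plates and left to adhere overnight. Concentration range dispensed in triplicate. Confluence tracked by IncuCyte live-cell imaging, and 48h values normalized to DMSO. Absolute IC50 taken from a four-parameter variable-slope fit (n = 4).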

In experiment [15] the target is T1, N-myc proto-oncogene protein (Homo sapiens). In words: Induction of MYCN degradation in human NGP cells incubated for 24 hrs by immunoblotting analysis. Type of experiment: cell-based. The settings on record: dose 10-1000 nM.
Experiment [16] is described as follows: Growth inhibition of patient derived NB067 Neuroblastoma organoid assessed as reduction in viability incubated for […] by CellTiter Glo 3D assay relative to control. The class given is functional. The note with it: Homo sapiens.
A short description of experiment [17]: Growth inhibition of patient derived NB139 Neuroblastoma organoid assessed as reduction in viability incubated for […] by CellTiter Glo 3D assay relative to control. Type of experiment: functional. The settings on record: Homo sapiens.
Experiment [18] is described as follows: Growth inhibition of patient derived NB059 Neuroblastoma organoid assessed as reduction in viability incubated for 48 hrs by CellTiter Glo 3D assay. Type of experiment: functional, tissue-based, Homo sapiens. The settings on record: in the assay text read “120 hrs” for “48 hrs”. In outline:
as §1

The target of experiment [19] is T2, Protein cereblon/Aurora kinase A (Homo sapiens). The experiment is described as follows: PROTAC activity at AURKA/CRBN in human NGP cells assessed as AURKA degradation at 0.1 to 1000 nM measured for 24 hrs by Western blot analysis relative to control. The settings on record: dose 0.1-1000 nM. Type of experiment: cell-based. The essentials:
as §3

T2 sequence (O14965 whole entry, looked up): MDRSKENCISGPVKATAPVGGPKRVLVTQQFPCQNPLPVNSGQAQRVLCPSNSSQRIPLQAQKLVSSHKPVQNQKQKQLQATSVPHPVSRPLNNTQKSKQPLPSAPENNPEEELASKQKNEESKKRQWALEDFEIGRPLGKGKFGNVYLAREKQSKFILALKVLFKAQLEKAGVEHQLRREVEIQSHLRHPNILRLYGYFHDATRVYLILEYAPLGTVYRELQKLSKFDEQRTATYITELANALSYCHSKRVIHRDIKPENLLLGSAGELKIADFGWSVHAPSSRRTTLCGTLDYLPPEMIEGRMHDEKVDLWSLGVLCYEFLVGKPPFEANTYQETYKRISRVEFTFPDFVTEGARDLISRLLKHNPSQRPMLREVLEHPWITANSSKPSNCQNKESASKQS
T2 sequence (Q96SW2 whole entry, looked up): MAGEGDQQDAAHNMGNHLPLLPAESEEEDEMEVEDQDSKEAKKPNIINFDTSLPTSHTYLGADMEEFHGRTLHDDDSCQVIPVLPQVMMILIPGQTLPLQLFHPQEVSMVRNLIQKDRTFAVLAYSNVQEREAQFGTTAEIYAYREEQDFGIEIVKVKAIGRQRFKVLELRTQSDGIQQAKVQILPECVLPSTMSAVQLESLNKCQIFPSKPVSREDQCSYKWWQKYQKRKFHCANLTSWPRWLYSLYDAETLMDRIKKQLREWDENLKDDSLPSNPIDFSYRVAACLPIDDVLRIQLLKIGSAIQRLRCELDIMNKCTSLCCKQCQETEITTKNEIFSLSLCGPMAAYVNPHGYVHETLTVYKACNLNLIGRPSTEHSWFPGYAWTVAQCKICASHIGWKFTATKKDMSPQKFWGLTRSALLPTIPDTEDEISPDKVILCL

On to `O=C1CCC(N2C(=O)c3cccc(OCCOCCOCCOCCNC(=O)[C@]4(Cc5cccc(Nc6nccs6)n5)CC[C@@H](Oc5cccc(Cl)c5F)CC4)c3C2=O)C(=O)N1` (stereo partly specified), for which the IC50 result is “Not Active” in experiment [1]; 6690 nM in the experiment on SK-N-AS [2]; 26.4 nM in [8]; 21.5 nM in the experiment on IMR-32; “Not Active” in [9]; 131 nM in experiment [13]. The IC50 result in experiment [18] is given as “Not Active”. Besides, the Activity result in experiment [3] and in [15] was “Dose-Dependent Effect” throughout. Moreover, the result (in experiment [4]; in the experiment on NGP; in [7]; in [12]) was Active. In addition, the Emax in [5] stood at 53.5%; in experiment [6], 80.2%; in [10], 85%; in experiment [11], 38.2%; in the experiment on SK-N-AS [14], 45%; in experiment [16], 15.5%. Also, the values for the Emax in experiment [17] and in experiment [19] were 37.8% and 89%, respectively.

Broadly, the IC50 is the midpoint of a concentration-inhibition curve.
